We go through 72 compounds from ChEMBL document CHEMBL4513216, “Probing the Open Global Health Chemical Diversity Library for Multistage-Active Starting Points for Next-Generation Antimalarials” (ACS Infect Dis, 2020).

This data set is described as follows: Toxicity liver stage against HepG2, at 10uM. Type of data set: cell-based. On the set-up: test concentration 10 uM, cell line HepG2-A16-CD81EGFP. To be noted: human, HepG2-A16-CD81EGFP cells; read-out: INHIBITION
The essentials: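 Uninfected HepG2-A16-CD81EGFP cells, 3 × 10^3 per well, 1536-well, plated on prespotted compound at 10 μM final, parasite-free screening media added to match infected plates; puromycin 10 μM positive, DMSO 0.5% negative; run in parallel with 48 h PbLuc assay at 37 °C, 5% CO2; viability by CellTiter-Glo luminescence, normalized to controls.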

`Cc1cnc(CNC(=O)[C@@H]2CC[C@@H]3[C@@H](CCN3Cc3ccco3)O2)cn1`: the cytotoxicity at 10 µM is 0.296%.
Next, `CCC1CN(C)c2ccccc2CN1C(=O)Nc1ccc(C)cc1` (configuration not stated): 4.01%; `O=C(c1cnc(-c2ccco2)s1)N1CCCCC1Cn1cccn1` (configuration not stated): -5.83%.
Next, `O=C(c1ccc2occc2c1)N1CCC(C(=O)O)(n2cccn2)CC1`: -0.657%.
Next, `CCOC(C(=O)N1CCn2c(CC)nnc2C1)c1ccccc1` (configuration not stated): 4.48%; `C[C@@H]1CN(c2nc3c(cc2C(N)=O)CCC3)C[C@]1(C)O`: -0.112%; `Cn1c(NCC(=O)N2CCCC2)c(C#N)c(=O)n(C)c1=O`: 15.4%.
On to `CC(C)CN1CC(c2nc(CCc3ccccc3)n[nH]2)CC1=O` (configuration not stated), for which the cytotoxicity at 10 µM is 6.08%.
In the case of `COc1ccccc1-n1c(O)cc(C)c(C#N)c1=O`, the cytotoxicity at 10 µM was 2.74%.
Next, `CC(C)CN1CCCC1c1ccc(C(=O)Nc2cccnc2)s1` (configuration not stated): -6.79%; `COCc1cc(NCc2cccnc2Oc2ccc(C)nc2)ncn1`: 8.12%.
Next, `CC(=O)N(Cc1noc(C)n1)C1CCN(Cc2ccon2)C1` (configuration not stated): 4.74%.
Next, `COc1c(NC(=O)N(C)CCOc2ccc(F)cc2)c(C)nn1C`: 1.4%; `Cn1cc(C[C@H]2[C@H](O)CCN2Cc2ccncc2)cn1`: -78.5%.
Consider `CCSC1(CNc2ncc(Br)cn2)CCOCC1`, for which the cytotoxicity at 10 µM is -2.72%.
Next, `O=C(c1ccsc1)N1CCN2C[C@H](OCc3cccnc3)C[C@H]2C1`: 0.59%.
Next, `COc1cccc(CCNC(=O)NC(C)C)c1O`: 2.27%; `Cc1cn(CC(=O)Nc2cc(C(C)C)nn2C)cn1`: 5.44%.
Next, `O=c1ccc(S(=O)(=O)N2CCCC2)cn1CC1CCCCO1` (configuration not stated): -0.983%; `Cc1cc(CN2CCN(C(=O)NCCc3csc(C)n3)CC2)on1`: -2.68%.
`C[C@@H]1CN(C2CCN(Cc3nn(C)c4cccc(Cl)c34)CC2)C[C@H](C)O1`: the cytotoxicity at 10 µM was -6.48%.
Take `CCc1nsc(N2CCN(Cc3ccno3)CC2)n1`: the cytotoxicity at 10 µM is -8.95%.
Next, `O=S1(=O)CCN(CCCc2ccc(Cl)cc2)CC1`: 1.91%; `CC(C)c1ccc(OCCC(=O)N(C)CC(N)=O)cc1`: 6.77%.
Take `CC(C)Sc1ccc(C(C)Nc2nc3c(cnn3C)c(=O)[nH]2)cc1` (configuration not stated): the cytotoxicity at 10 µM came to 21.4%.
Next, `COCc1ncn2c1CN(C(=O)c1cnc3ccccc3c1)CC2`: -2.39%; `Cc1nn(C)cc1C(=O)N1CCCN(C2Cc3ccccc3C2)CC1`: -3.16%.
For `COc1ccc(CCC2CCCN(C(=O)c3cnc(N)nc3C)C2)cc1` (configuration not stated), the cytotoxicity at 10 µM is 1.14%.
Next, `COc1cc(C(=O)O)cc(I)c1OCC(=O)NCCc1ccccc1`: -11.9%; `Cc1cc(NC(=O)c2ccc(N3CCOCC3)c(C)c2)[nH]n1`: -35.1%; `Cc1cnc(C(C)(C)NC(=O)NCc2cccnc2OC(C)C)s1`: 8.46%.
Next, `CCc1cc(NCCNC(=O)c2cccnc2)n2nc(C)c(C)c2n1`: -3.05%.
Next, `COCCN1CCC2(CC1)CN(C(=O)Cc1cccnc1)CCO2`: -9.43%.
In the case of `CCOCCN1CCN(Cc2coc(-c3cccc(F)c3)n2)CC1`, the cytotoxicity at 10 µM was -2.87%.
Next, `NC(=O)c1ccc(C(=O)N(Cc2ccc(O)cc2)CC2CC2)cc1`: 8.19%; `CN(CC(=O)N1CCCC1)Cc1nc2c(cnn2C)c(=O)[nH]1`: -1.38%; `COc1ccc(CNC(=O)NCc2cc(C)oc2C)cc1`: -6%.
Next, `C1CC(CO[C@@H]2CC[C@H]3[C@H]2OCCN3CC2CCOCC2)CCO1`: 13.7%.
Next, `CC(C#N)CNS(=O)(=O)c1ccc(Br)c(F)c1` (configuration not stated): -12.3%.
In the case of `CNC(=O)[C@H]1CCS(=O)(=O)[C@@H]2CN(Cc3ccc(OC)cc3)C[C@H]12`, the cytotoxicity at 10 µM was -10.3%.
Next, `Cc1nc(C2CCCN2C(=O)CN(C)Cc2ccccc2)no1` (configuration not stated): -0.803%.
Next, `CN(CC(F)(F)F)C(=O)CNC(=O)N1CCC(N2CCCC2)C1` (configuration not stated): 3.72%; `Cc1csc(N2CCCN(C3Cc4ccccc4C3)CC2)n1`: 10.3%.
Next, `COc1ccc(-c2ccnc(N)c2)c(OC)c1`: 17.6%; `CC(C)Oc1cc(N2C[C@H](C3CC3)[C@@H](N)C2)nc(N)n1`: -4.75%; `COC(=O)c1cc(C(=O)N2CCC(OC)CC2)n(-c2ccccc2)n1`: -15.1%.
`CC(=O)c1cnc(NCCN2CCCC(c3ccccc3)C2)nc1C` (configuration not stated): the cytotoxicity at 10 µM was -3.44%.
Regarding `N#Cc1cc(F)c(NCc2ccc(F)cc2)c(F)c1`, the cytotoxicity at 10 µM is -57%.
Next, `COc1ccc(Cl)cc1CN(CC(N)=O)C(C)C`: 1.49%; `COCCn1c2c(ccc1=O)CCN(C(=O)Cc1ccsc1)CC2`: 2.22%.
Turning to `Cc1nn(C)c(N2CCOCC2)c1CNCc1ccc(CO)c(F)c1`, the cytotoxicity at 10 µM is -14.5%.
As for `CC(C)OCCCNC(=O)CS(=O)(=O)Cc1ccc(C(C)(C)C)cc1`, the cytotoxicity at 10 µM is 4.92%.
In the case of `Cc1cccc(OCC2CCCN(C(=O)CCn3ccccc3=O)C2)c1` (configuration not stated), the cytotoxicity at 10 µM is -0.987%.
Next, `Fc1ccc(OCCCNC2=NCCN2)cc1`: 5.08%; `COCCCNC(=O)c1cc(-c2cnc(N(C)C)nc2)cn1CC1CC1`: 2.28%.
Next, `CCn1c(CN(C)C)nnc1C1CCN(Cc2ccc(C)s2)CC1`: 7.01%; `Cc1cc(N2CCC(N(C)Cc3cccnc3)C2=O)n(C)n1` (configuration not stated): -9.98%; `c1ccc(OC2C[C@@H]3CN(Cc4cnccn4)C[C@@H]3C2)cc1` (some centres not stated): -5.92%.
Next, `Cc1ccc(NC(=O)c2ccc(N3CCCCC3)nn2)c(Cl)c1`: -10.7%; `Cc1nc(C)c(C)c(N2C[C@@H](CN3CCCN(C)CC3)[C@@H](CO)C2)n1`: -10.4%.
Take `O=C(c1ccco1)N1CCCC2(C1)CN(c1nncs1)CCO2` (configuration not stated): the cytotoxicity at 10 µM was -99.3%.
As for `COc1ccc(CNCC2CN(C3CC3)CCO2)cc1OC` (configuration not stated), the cytotoxicity at 10 µM was -17%.
Next, `CS(=O)(=O)c1ccc(NCC2CCCO2)c(S(C)(=O)=O)c1` (configuration not stated): 3.72%; `Cc1ccc(NC(=O)c2ccc(=O)n(CC(=O)NC3CCCC3)n2)cc1`: -3.63%; `CC(C)c1n[nH]c(C2CN(C(=O)Cn3ccccc3=O)CCO2)n1` (configuration not stated): -0.924%.
Next, `Cc1noc(C2CCCN(Cn3cc(Cl)cn3)C2)n1` (configuration not stated): 2.42%.
Next, `CC1(C)Cc2c(cnn2-c2ccccc2)C(NC2CCSCC2)C1` (configuration not stated): -186%; `CC(C)N(Cc1cccnc1)C(=O)CCSc1ccc(C#N)cc1`: 27.1%.
Consider `O=C(O)CCc1ccc(S(=O)(=O)Nc2cnn(CC3CC3)c2)cc1`, for which the cytotoxicity at 10 µM was -8.35%.
Next, `CCOc1ccc(NC(=O)Cc2cc(C)[nH]n2)cc1CO`: 0.335%; `NC(=O)CSCCC(=O)N1CCCC1c1ccsc1` (configuration not stated): -13.6%.
Next, `CC(NCc1ccnc(OC2CCC2)c1)c1cnn(C)c1` (configuration not stated): 5.64%.
